How the values were obtained:
[1] = test system: Canis familiaris; experiment: Inhibition of histamine-induced gastric secretion in beagle dog assessed as titratable acid at 32 mg/kg administered directly into stomach via gastric cannula measured after 2 hrs of stimulation; type: functional; conditions: Canis lupus familiaris
Summary of the method: (§1)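 Fistulated conscious female beagles (5-9 kg) got the dose intragastrically via cannula in 50 mL 1% methylcellulose, with vehicle controls. Histamine 64 µg base/kg sc (diphosphate in saline) was given 1 h later. Output over 2 h was assessed as volume, titratable acid (titration to pH 7, 0.01 N NaOH) and total acid output (volume × concentration).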

[2] = test system: Canis familiaris; experiment: Inhibition of histamine-induced gastric secretion in beagle dog assessed as total acid output at 32 mg/kg administered directly into stomach via gastric cannula measured after 2 hrs of stimulation; type: functional; conditions: Canis lupus familiaris; summary of the method: as §1
[3] = test system: Canis familiaris; experiment: Inhibition of 2-deoxy-D-glucose-induced gastric secretion in beagle dog assessed as volume at 16 mg/kg administered directly into stomach via gastric cannula measured after 2 hrs of stimulation; type: functional; conditions: Canis lupus familiaris
Summary of the method: (§2)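 Female beagles (5-9 kg), nonanesthetized, with chronic gastric fistula. Test agent was given in 50 mL 1% methylcellulose through the gastric cannula, with vehicle controls, 1 h before 2-deoxy-D-glucose 200 mg/kg sc in saline. The 2 h collection was measured for volume and for acid by titration to pH 7 with 0.01 N NaOH; total acid was calculated as volume × concentration.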

[4] = test system: Canis familiaris; experiment: Inhibition of histamine-induced gastric secretion in beagle dog assessed as volume at 32 mg/kg administered directly into stomach via gastric cannula measured after 2 hrs of stimulation; type: functional; conditions: Canis lupus familiaris; summary of the method: as §1
[5] = test system: Canis familiaris; experiment: Inhibition of gastrin tetrapeptide-induced gastric secretion in beagle dog assessed as volume at 16 mg/kg administered directly into stomach via gastric cannula measured after 2 hrs of stimulation; type: functional; conditions: Canis lupus familiaris
Summary of the method: (§3)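 Conscious female beagles (5-9 kg) with chronic gastric fistula. Dose in 50 mL 1% methylcellulose was put into the stomach via the cannula 1 h before gastrin tetrapeptide 64 µg/kg sc (from 640 µg/mL in 30% Me2SO); controls got vehicle. Juice was collected for 2 h. Volume was measured, titratable acid obtained by titration to pH 7 with 0.01 N NaOH, and total acid taken as volume × concentration.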

[6] = test system: Canis familiaris; experiment: Inhibition of gastrin tetrapeptide-induced gastric secretion in beagle dog assessed as titratable acid at 8 mg/kg administered directly into stomach via gastric cannula measured after 2 hrs of stimulation; type: functional; conditions: Canis lupus familiaris; summary of the method: as §3
[7] = test system: Canis familiaris; experiment: Inhibition of 2-deoxy-D-glucose-induced gastric secretion in beagle dog assessed as titratable acid at 16 mg/kg administered directly into stomach via gastric cannula measured after 2 hrs of stimulation; type: functional; conditions: Canis lupus familiaris; summary of the method: as §2
[8] = test system: Canis familiaris; experiment: Inhibition of gastrin tetrapeptide-induced gastric secretion in beagle dog assessed as total acid output at 8 mg/kg administered directly into stomach via gastric cannula measured after 2 hrs of stimulation; type: functional; conditions: Canis lupus familiaris; summary of the method: as §3
[9] = test system: Canis familiaris; experiment: Inhibition of 2-deoxy-D-glucose-induced gastric secretion in beagle dog assessed as total acid output at 16 mg/kg administered directly into stomach via gastric cannula measured after 2 hrs of stimulation; type: functional; conditions: Canis lupus familiaris; summary of the method: as §2
[10] = test system: Canis familiaris; experiment: Inhibition of gastrin tetrapeptide-induced gastric secretion in beagle dog at 8 mg/kg administered directly into stomach via gastric cannula measured after 2 hrs of stimulation; type: functional; conditions: Canis lupus familiaris; summary of the method: as §3
[11] = test system: Canis familiaris; experiment: Inhibition of gastrin tetrapeptide-induced gastric secretion in beagle dog assessed as titratable acid at 16 mg/kg administered directly into stomach via gastric cannula measured after 2 hrs of stimulation; type: functional; conditions: Canis lupus familiaris; summary of the method: as §3
[12] = test system: Canis familiaris; experiment: Inhibition of 2-deoxy-D-glucose-induced gastric secretion in beagle dog assessed as titratable acid at 8 mg/kg administered directly into stomach via gastric cannula measured after 2 hrs of stimulation; type: functional; conditions: Canis lupus familiaris; summary of the method: as §2
[13] = test system: Canis familiaris; experiment: Toxicity in beagle dog assessed as emesis administered directly into stomach via gastric cannula; type: organism-based, Canis lupus familiaris; conditions: in vivo, other
[14] = test system: Canis familiaris; experiment: Inhibition of 2-deoxy-D-glucose-induced gastric secretion in beagle dog assessed as total acid output at 8 mg/kg administered directly into stomach via gastric cannula measured after 2 hrs of stimulation; type: functional; conditions: Canis lupus familiaris; summary of the method: as §2
[15] = test system: Canis familiaris; experiment: Inhibition of gastrin tetrapeptide-induced gastric secretion in beagle dog assessed as volume at 8 mg/kg administered directly into stomach via gastric cannula measured after 2 hrs of stimulation; type: functional; conditions: Canis lupus familiaris; summary of the method: as §3
[16] = test system: Canis familiaris; experiment: Inhibition of 2-deoxy-D-glucose-induced gastric secretion in beagle dog assessed as volume at 8 mg/kg administered directly into stomach via gastric cannula measured after 2 hrs of stimulation; type: functional; conditions: Canis lupus familiaris; summary of the method: as §2
[17] = test system: Canis familiaris; experiment: Inhibition of gastrin tetrapeptide-induced gastric secretion in beagle dog assessed as total acid output at 16 mg/kg administered directly into stomach via gastric cannula measured after 2 hrs of stimulation; type: functional; conditions: Canis lupus familiaris; summary of the method: as §3
[18] = test system: Canis familiaris; experiment: Toxicity in beagle dog assessed as gastric bleeding administered directly into stomach via gastric cannula; type: organism-based, Canis lupus familiaris; conditions: in vivo, other
[19] = test system: Canis familiaris; experiment: Inhibition of gastrin tetrapeptide-induced gastric secretion in beagle dog at 16 mg/kg administered directly into stomach via gastric cannula measured after 2 hrs of stimulation; type: functional; conditions: Canis lupus familiaris; summary of the method: as §3
[20] = test system: Canis familiaris; experiment: Toxicity in beagle dog assessed as tachycardia administered directly into stomach via gastric cannula; type: organism-based, Canis lupus familiaris; conditions: in vivo, other
[21] = test system: Canis familiaris; experiment: Inhibition of gastrin tetrapeptide-induced gastric secretion in beagle dog at 2 mg/kg administered directly into stomach via gastric cannula measured after 2 hrs of stimulation; type: functional; conditions: Canis lupus familiaris; summary of the method: as §3
[22] = test system: Canis familiaris; experiment: Inhibition of gastrin tetrapeptide-induced gastric secretion in beagle dog at 4 mg/kg administered directly into stomach via gastric cannula measured after 2 hrs of stimulation; type: functional; conditions: Canis lupus familiaris; summary of the method: as §3
[23] = test system: Canis familiaris; experiment: Inhibition of gastrin tetrapeptide-induced gastric secretion in beagle dog at 32 mg/kg administered directly into stomach via gastric cannula measured after 2 hrs of stimulation; type: functional; conditions: Canis lupus familiaris; summary of the method: as §3
[24] = Dissociation constant, apparent pKa of the compound in 20% EtOH/H2O; type: physicochemical; conditions: read-out: Apparent_pKa
Summary of the method: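 Potentiometric titration in 20% EtOH–H2O with a glass-calomel electrode. Sample was titrated directly with 0.5 N NaOH, or dissolved with excess NaOH and back-titrated with 0.5 N HCl. pKa was read as the pH at the half-neutralization point of the curve.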

[25] = test system: Canis familiaris; experiment: Inhibition of gastrin tetrapeptide-induced gastric secretion in beagle dog assessed as total acid output at 32 mg/kg administered directly into stomach via gastric cannula measured after 2 hrs of stimulation; type: functional; conditions: Canis lupus familiaris; summary of the method: as §3
[26] = test system: Canis familiaris; experiment: Inhibition of gastrin tetrapeptide-induced gastric secretion in beagle dog assessed as titratable acid at 32 mg/kg administered directly into stomach via gastric cannula measured after 2 hrs of stimulation; type: functional; conditions: Canis lupus familiaris; summary of the method: as §3
[27] = test system: Canis familiaris; experiment: Inhibition of gastrin tetrapeptide-induced gastric secretion in beagle dog assessed as volume at 32 mg/kg administered directly into stomach via gastric cannula measured after 2 hrs of stimulation; type: functional; conditions: Canis lupus familiaris; summary of the method: as §3

Cl.N=C(CS)NCC12CC3CC(CC(C3)C1)C2
inhibition in vivo at 32 mg/kg [1]: 40% | inhibition in vivo at 32 mg/kg [2]: 55% | inhibition in vivo at 16 mg/kg [3]: 79% | inhibition in vivo at 32 mg/kg [4]: 36% | inhibition in vivo at 16 mg/kg [5]: 74% | inhibition in vivo at 8 mg/kg [6]: 0% | inhibition in vivo at 16 mg/kg [7]: 85% | inhibition in vivo at 8 mg/kg [8]: 8% | inhibition in vivo at 16 mg/kg [9]: 97% | inhibition in vivo at 8 mg/kg [10]: 47% | inhibition in vivo at 16 mg/kg [11]: 91% | inhibition in vivo at 8 mg/kg [12]: 18% | Activity [13]: Toxic | inhibition in vivo at 8 mg/kg [14]: 42% | inhibition in vivo at 8 mg/kg [15]: 7% | inhibition in vivo at 8 mg/kg [16]: 31% | inhibition in vivo at 16 mg/kg [17]: 83% | Activity [18]: Toxic | inhibition in vivo at 16 mg/kg [19]: 74% | Activity [20]: Toxic

CCNC(=N)CS.Cl
inhibition in vivo at 2 mg/kg [21]: 27% | Activity [13]: Toxic | inhibition in vivo at 4 mg/kg [22]: 90% | Activity [18]: Toxic | Activity [20]: Toxic

Cl.N=C(CS)Nc1cccc(Cl)c1
inhibition in vivo at 32 mg/kg [23]: 61% | Activity [13]: Toxic | Activity [18]: Toxic | inhibition in vivo at 16 mg/kg [19]: 16% | Activity [20]: Toxic

Cl.SCC1=NCCN1
inhibition in vivo at 2 mg/kg [21]: 100% | Activity [13]: Toxic | Activity [18]: Toxic | Activity [20]: Toxic

Cl.N=C(CCS)NCc1ccccc1
inhibition in vivo at 32 mg/kg [23]: 42% | Activity [13]: Toxic | Activity [18]: Toxic | inhibition in vivo at 16 mg/kg [19]: 18% | Activity [20]: Toxic

N=C(CSCc1ccccc1)NC[C@@H]1C[C@H]2CC[C@H]1C2 (relative stereo; 51)
pKa [24]: 11 | Activity [13]: Toxic | Activity [18]: Toxic | inhibition in vivo at 16 mg/kg [19]: 19% | Activity [20]: Toxic

CNC(=S)NCCSCc1[nH]cnc1C [METIAMIDE]
inhibition in vivo at 16 mg/kg [5]: 65% | inhibition in vivo at 32 mg/kg [25]: 90% | inhibition in vivo at 32 mg/kg [26]: 70% | inhibition in vivo at 16 mg/kg [11]: 91% | inhibition in vivo at 16 mg/kg [17]: 64% | inhibition in vivo at 32 mg/kg [27]: 83%

Source: ChEMBL document CHEMBL3227926, “2-Mercaptoacetamidines as gastric antisecretory agents” (J Med Chem, 1979)
